Test results from ChEMBL document CHEMBL4138073, “Synthesis and biological evaluation of 8-hydroxy-2,7-naphthyridin-2-ium salts as novel inhibitors of acetylcholinesterase (AChE) and butyrylcholinesterase (BChE)” (Medchemcomm, 2017).
The source made the active and inactive calls. No cut-off for these calls is given here.

What was measured:
[1] = target: Cholinesterase (Equus caballus) (UniProt P81908); assay: Inhibition of horse serum BChE at 10 uM using butyrylthiocholine chloride substrate by spectrophotometry based Ellman's assay
Method in brief: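 Ellman kinetic assay in microplates: equine serum BChE (final 0.350 U/ml) added last to start reaction; butyrylthiocholine chloride pseudo-substrate with DTNB; absorbance at 412 nm; 25 °C (room temperature). Tris-HCl 50 mM pH 8 buffer with DMSO ≤0.05% final. Compound absorbance read before enzyme addition as blank. Physostigmine 10 µM final as positive control. Primary screen at 10 µM.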

Cholinesterase = Cholinesterase (Equus caballus, UniProt P81908); assay: Inhibition of horse serum BChE at using butyrylthiocholine chloride substrate by spectrophotometry based Ellman's assay
Acetylcholinesterase = Acetylcholinesterase (Electrophorus electricus, UniProt O42275); assay: Inhibition of electric eel AChE at using acetylthiocholine iodide substrate by spectrophotometry based Ellman's assay
[2] = Dissociation constant, pKa of the compound at 52 uM at pH 2.3 to 12.3 by UV-Vis spectroscopy; type: physicochemical

Chain of Cholinesterase (Equus caballus) (P81908 whole entry): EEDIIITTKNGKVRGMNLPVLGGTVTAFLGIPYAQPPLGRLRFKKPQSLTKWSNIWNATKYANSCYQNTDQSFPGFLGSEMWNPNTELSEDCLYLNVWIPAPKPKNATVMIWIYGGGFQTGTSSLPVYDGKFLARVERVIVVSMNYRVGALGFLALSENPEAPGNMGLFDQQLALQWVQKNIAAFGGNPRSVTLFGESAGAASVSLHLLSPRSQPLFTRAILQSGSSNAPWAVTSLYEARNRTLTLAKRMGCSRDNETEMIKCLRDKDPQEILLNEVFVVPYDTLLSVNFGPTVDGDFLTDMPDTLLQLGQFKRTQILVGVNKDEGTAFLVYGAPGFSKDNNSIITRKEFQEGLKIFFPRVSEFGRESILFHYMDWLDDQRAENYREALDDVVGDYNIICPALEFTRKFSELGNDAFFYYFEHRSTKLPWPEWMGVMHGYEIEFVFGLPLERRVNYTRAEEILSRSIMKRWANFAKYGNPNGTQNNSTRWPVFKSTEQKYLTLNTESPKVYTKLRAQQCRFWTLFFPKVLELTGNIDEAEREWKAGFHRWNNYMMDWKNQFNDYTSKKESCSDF
Chain of Acetylcholinesterase (O42275 whole entry): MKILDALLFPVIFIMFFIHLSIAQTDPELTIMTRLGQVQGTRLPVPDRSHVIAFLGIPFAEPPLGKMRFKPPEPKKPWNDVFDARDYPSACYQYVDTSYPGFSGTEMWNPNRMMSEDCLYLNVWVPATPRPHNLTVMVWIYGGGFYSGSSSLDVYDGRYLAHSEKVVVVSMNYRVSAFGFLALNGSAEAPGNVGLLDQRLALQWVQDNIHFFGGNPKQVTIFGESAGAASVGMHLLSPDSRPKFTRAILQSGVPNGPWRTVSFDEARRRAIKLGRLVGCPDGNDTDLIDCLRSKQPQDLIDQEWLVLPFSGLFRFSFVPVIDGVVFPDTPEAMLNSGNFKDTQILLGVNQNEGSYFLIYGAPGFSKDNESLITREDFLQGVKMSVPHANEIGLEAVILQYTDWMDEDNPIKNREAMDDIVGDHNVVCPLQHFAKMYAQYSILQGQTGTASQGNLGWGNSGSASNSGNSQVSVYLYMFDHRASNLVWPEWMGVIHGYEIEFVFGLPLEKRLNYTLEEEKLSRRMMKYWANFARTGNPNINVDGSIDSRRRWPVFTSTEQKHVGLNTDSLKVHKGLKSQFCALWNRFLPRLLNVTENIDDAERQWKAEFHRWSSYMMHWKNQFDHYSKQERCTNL
Chain of Cholinesterase (P81908 whole entry): as the sequence (P81908 whole entry) above

For `Oc1nc2c(c3cc[n+](Cc4ccccc4)cc13)CCc1ccccc1-2`, which inhibition [1] is on record?
The inhibition was “inactive”.

For `Oc1nc(-c2ccc3ccccc3c2)cc2cc[n+](Cc3ccccc3)cc12`, which inhibition [1] is on record?
Its inhibition is 97.1%.

And the IC50 (Cholinesterase)?
Its IC50 is 2880 nM.

What about the IC50 (Acetylcholinesterase) of the same molecule?
The IC50 was 990 nM.

With `C[n+]1ccc2cc(-c3ccccc3)[nH]c(=O)c2c1` as the molecule, how does the inhibition [1] read?
Its inhibition is 51.6%.

Which pKa at 52 µM [2] does the source give for `C[n+]1ccc2cc(-c3ccccc3)nc(O)c2c1` here?
Its pKa at 52 µM is 8.7.

With `CC[n+]1ccc2c3c(nc(O)c2c1)-c1ccccc1C3` as the molecule, how does the inhibition [1] read?
The inhibition was 77.3%.

And the IC50 (Acetylcholinesterase)?
Its IC50 is 1550 nM.

For `CC[n+]1ccc2cc(-c3ccccc3)nc(O)c2c1`, which inhibition [1] is on record?
The inhibition was 45.9%.

For `Oc1nc(-c2ccccc2)cc2cc[n+](Cc3ccccc3)cc12`, which inhibition [1] is on record?
Its inhibition is 76.4%.

And the IC50 (Cholinesterase)?
The IC50 was 4990 nM.

What about the IC50 (Acetylcholinesterase) of the same molecule?
Its IC50 is 2570 nM.

Which inhibition [1] does the source give for `CC[n+]1ccc2cc(-c3ccc4ccccc4c3)nc(O)c2c1` here?
Its inhibition is 59.5%.

For `CC[n+]1ccc2cc(-c3ccccn3)nc(O)c2c1`, which inhibition [1] is on record?
The inhibition was 48.5%.
